Assay outcomes from PubChem BioAssay.
This is a sample that favours compounds with a hit; in the whole collection about 5.5% have one here.
STAT3 act: activators of IL-6 induced STAT3 signaling. U3A cells, IL-6 STAT3-luciferase reporter, luminescence; 100% = signal with IL-6 EC80 alone. activation (% of control), % at 5.6 µM. actives 0.91% (n = 190,000);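 active = activation above the screen-wide mean of compound activation plus 3 SD, cut at about 130% in these data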
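Test system: STAT3-luciferase reporter U3A cells; Detection: reporter luminescence signal; Times: 1 h compound pre-exposure, 6 h IL-6 stimulation, 37 °C; Benchmarks: IL-6-only high control; Also added: IL-6 stimulus at 33 ng/mL final.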
STAT1 act: activators of IFN-gamma induced STAT1 signaling; NIH 3T3 STAT1-luciferase reporter, luminescence; 100% = IFN-gamma alone, no compound; activation (% of control), % at 5.5 µM; actives 2.6% (n = 200,000);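 active = activation above the screen-wide mean activation plus 3 SD, cut at about 130% in these data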
Cl transport mod: modulators of human KCC2 chloride dependent transport | B-score of Tl+ flux slope (higher = more flux/activation; lower = inhibition) at 10 µM | AID 1456 | actives 2.2% (n = 190,000) | Q9H2X9 | KCC2 cells, thallium flux FluoZin-2 fluorescence;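 active = thallium flux slope and its plate-corrected score both differing from the plate sample mean at a set confidence after two filtering rounds, in either direction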;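 note: slope of fluorescence scaled to starting intensity during 10 to 20 s after thallium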
STAT3 blocker: STAT3 signaling inhibition; U3A cells, IL-6 STAT3-luciferase reporter, luminescence; host cell line lacks STAT1; inhibition, % at 5.5 µM; actives 0.89% (n = 190,000); AID 862;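 active = inhibition above the mean inhibition across all screened compounds plus 3 SD, cut at about 44% in these data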
STAT1 inh: STAT1 signaling inhibition. NIH 3T3 STAT1-luciferase reporter, IFN-gamma, luminescence. inhibition, % at 5.5 µM. actives 0.35% (n = 200,000);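 active = inhibition above a set limit, the mean inhibition across all tested compounds plus 3 SD, cut at about 34% in these data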
HSV augment: HSV replication enhancement | HSV replication augmentation in cells, fold increase | maximum fold increase | actives 0.005% (n = 220,000); in the data active = maximum fold increase above about 1.5; inconclusive = no clear call, values can overlap the other calls; tested in PC3 cells
KCC2 secondary: KCC2 (human) modulation, secondary assay; shares compounds with Cl transport mod; HEK293-KCC2, thallium flux, FluoZin2 fluorescence; stronger effect = higher value; normalised thallium flux (F/F0 slope) at 10 µM; actives 15% (n = 3,700); AID 1713;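 active = thallium flux slope above the same plate's solvent-only control mean plus 3 SD; inconclusive = the two replicate wells disagree; inactive = no significant difference from solvent-only control wells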
KCC2 bumet counter: bumetanide-insensitive thallium flux in KCC2 cells with ouabain, counter-screen; shares compounds with Cl transport mod; HEK293-KCC2 + bumetanide/ouabain, thallium flux FluoZin2; stronger effect = higher value; normalized thallium flux at 10 µM; actives 49% (n = 3,700); AID 1714;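 active = thallium entry rate above the same plate's blocked-transporter control wells by more than 3 SD; inconclusive = the two repeat wells disagree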;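 note: raw slope of fluorescence over initial fluorescence between 10 and 20 s after thallium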
KCC2 sec2: confirmation of human KCC2 transport modulators; HEK293-KCC2, thallium flux FluoZin2 fluorescence; actives lie on both sides; F/F0 rise rate, 10–20 s post-thallium; shares compounds with Cl transport mod; actives 23% (n = 3,700); normalized thallium flux at 10 µM;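 active = thallium flux slope more than 3 SD above or below the plate's solvent-only control mean, mostly below; inconclusive = the two repeat wells disagreed; inactive = no significant shift from solvent-only controls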
HEK counter1: counter-screen for KCC2 modulators: effect in parental HEK293 cells | AID 1716 | shares compounds with Cl transport mod | thallium flux FluoZin2, ouabain; baseline-ratio fluorescence slope, 10–20 s after thallium | thallium flux rate (normalised fluorescence) at 10 µM | actives 46% (n = 3,700);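 active = thallium flux rate significantly above the same plate's solvent-only control wells, beyond their mean plus 3 SD; inconclusive = the two replicate wells gave conflicting results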
KCC2 retest ouab: confirmation of human KCC2 modulators with ouabain; HEK293-KCC2, thallium flux FluoZin2 fluorescence; bidirectional: low = inhibitor, high = activator; shares compounds with Cl transport mod; AID 1717; actives 48% (n = 3,700); raw Tl+ flux slope (below DMSO = inhibition, above = activation) at 10 µM;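 active = thallium flux slope beyond 3 SD from same-plate DMSO control mean in most replicates, usually higher, sometimes lower; inconclusive = repeat tests gave conflicting results; inactive = no significant difference from controls in most replicates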;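 note: slope of initial-normalized fluorescence between seconds 10 and 20 after thallium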
HEK293 Tl flux2: parental HEK flux effect, counter-screen 2 | actives 33% (n = 3,700) | HEK293 parental, thallium flux FluoZin-2 fluorescence slope | thallium flux slope at 10 µM | shares compounds with Cl transport mod | AID 1718;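 active = thallium flux slope above the same plate's solvent-control mean plus 3 SD in both duplicate wells; inconclusive = duplicate wells that disagreed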;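 note: run without ouabain in cells lacking the KCC2 cotransporter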
Of the large screens only hits and unclear results are named; the others gave an inactive call (follow-up assays come after a bar, where shown).

Cc1cccc(NC(=O)NCC(c2cccnc2)N2CCOCC2)c1 (centres undefined)	none (no result: Cl transport mod, HSV augment) | KCC2 secondary inactive | KCC2 bumet counter inactive | KCC2 sec2 inactive | HEK counter1 inactive | KCC2 retest ouab inactive | HEK293 Tl flux2 inactive
Cc1ncsc1CCOC(=O)C1C2CC3CC(C2)CC1C3 (centres undefined)	none
C/C(=N\NC(=O)c1cc(-c2cccs2)nc2ccccc12)c1ccccn1	Cl transport mod 17 | KCC2 secondary 0.015 | KCC2 bumet counter 0.044 | KCC2 sec2 inactive | HEK counter1 0.06 | KCC2 retest ouab 0.045 | HEK293 Tl flux2 inconclusive
Nn1c(COc2ccc(Cl)cc2)n[nH]c1=S	Cl transport mod -3.34 | KCC2 secondary inactive | KCC2 bumet counter inactive | KCC2 sec2 inconclusive | HEK counter1 inactive | KCC2 retest ouab 0.0347 | HEK293 Tl flux2 inactive
COc1ccc(C(=O)CSc2nnnn2Cc2ccccc2)cc1	Cl transport mod -6.37 | KCC2 secondary inactive | KCC2 bumet counter 0.00744 | KCC2 sec2 0.0248 | HEK counter1 inactive | KCC2 retest ouab inconclusive | HEK293 Tl flux2 inactive
O=C(CSc1nccc(=O)[nH]1)N1CCN(c2ccccc2)CC1	none
CCOc1ccccc1C1CC(c2ccc(F)cc2)Nc2nc(N)nn21 (centres undefined)	Cl transport mod -3.4 | KCC2 secondary inactive | KCC2 bumet counter inactive | KCC2 sec2 inactive | HEK counter1 inactive | KCC2 retest ouab inactive | HEK293 Tl flux2 inactive
CC1CN(C(=O)Nc2ccc3snnc3c2)c2ccccc21 (centres undefined)	none
Cc1cc(C(=O)CN2C(=O)NC3(CCCCC3)C2=O)c(C)n1Cc1ccc2c(c1)OCO2	none
Cn1c(-c2sc3cc(C(F)(F)F)cnc3c2-c2cccs2)n[nH]c1=S	Cl transport mod 10.4 | KCC2 secondary inactive | KCC2 bumet counter 0.0154 | KCC2 sec2 inactive | HEK counter1 0.00991 | KCC2 retest ouab inconclusive | HEK293 Tl flux2 inactive
CCOc1cc2c(cc1OCC)C(c1ccccc1)N(c1ccc(C(=O)O)cc1)C(=O)C2 (centres undefined)	none (no result: STAT3 act, STAT1 act, STAT3 blocker, STAT1 inh)
CC1Cc2cc(/C(O)=C3/C(=O)C(=O)N(CCCn4ccnc4)C3c3ccncc3)ccc2O1 (centres undefined)	none (no result: Cl transport mod)
O=C(Nc1nnc(C2=COCCO2)o1)c1ccc(Cc2ccccc2)cc1	Cl transport mod 7.3 | KCC2 secondary inactive | KCC2 bumet counter 0.019 | KCC2 sec2 inactive | HEK counter1 0.016 | KCC2 retest ouab inconclusive | HEK293 Tl flux2 0.019
Oc1c(I)cc(I)c2cccnc12	Cl transport mod 77.9 | KCC2 secondary inactive | KCC2 bumet counter 0.0779 | KCC2 sec2 inactive | HEK counter1 0.0439 | KCC2 retest ouab 0.0842 | HEK293 Tl flux2 0.0132
CCCCN=Cc1c(C)[nH]n(-c2ccccc2)c1=S	none
CSc1ccccc1NC(=O)c1cc(C(C)C)on1	none (no result: Cl transport mod) | KCC2 secondary inactive | KCC2 bumet counter inactive | KCC2 sec2 inactive | HEK counter1 inactive | KCC2 retest ouab inactive | HEK293 Tl flux2 inactive
O=C(CSc1ccccc1C(=O)NCc1ccccc1)NC12CC3CC(CC(C3)C1)C2	Cl transport mod -3.6 | KCC2 secondary inconclusive | KCC2 bumet counter inconclusive | KCC2 sec2 0.022 | HEK counter1 inactive | KCC2 retest ouab inconclusive | HEK293 Tl flux2 inactive
